Screening results as filed in PubChem.
hiPSC survival: enhancers of single-cell hiPSC survival, primary screen, ATPlite luminescence | 100% = ROCK inhibitor wells, 0% = DMSO | survival enhancement, % at 20 µM | 360,000 tested, 0.044% active | AID 602274, 2012; in the data active means survival enhancement above about 18%;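 further: cells exposed to compounds for 16 hours before the ATP read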
Exocytosis inh: LAMP-1 surface exposure blockers, TALL-104 cells – cell-based, flow cytometry, MLPCN library, primary screen. TALL-104 LAMP-1 surface exposure; cells stimulated with thapsigargin and PMA. inhibition, % at 10 µM. 360,000 tested, 0.66% active;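 active means inhibition above about 55%, limit read from the data; inconclusive means no clear call, values can overlap the other calls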
MPTP block: mitochondrial permeability transition pore inhibitors, primary screen, biochemical, isolated mouse mitochondria, absorbance; 360,000 tested, 1.4% active; Ca2+ swelling absorbance, 30 min; inhibition, % at 10 µM;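 active means inhibition of 50% or more, scaled per plate between neutral and stimulator controls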;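 further: 0% = DMSO wells given calcium and 100% = 1 mM EGTA wells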
beta cell repl: inducers of MIN6 beta-cell proliferation, primary screen, ATP luminescence, uHTS. proliferation, % at 10 µM. AID 2380, 2010. 330,000 tested, 0.29% active. MIN6 cells proliferation, ATPlite luminescence, 48 h; cells starved in 0.2% serum; 100% = growth in 10% serum;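 active means compounds whose signal lies at least 3.5 SD above the mean of all wells on their plate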;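 further: 0% = DMSO-treated cells in low-serum medium and 100% = 10% serum control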
UBC13 polyUb: UBC13 polyubiquitin chain formation inhibitors, primary screen, biochemical, TR-FRET, uHTS | inhibition, % at 20 µM | 330,000 tested, 0.47% active; in the data active means inhibition above about 45%, passing the limit was not always enough; inconclusive means no clear call, values can overlap the other calls
Target sequence (P61088 whole entry, looked up): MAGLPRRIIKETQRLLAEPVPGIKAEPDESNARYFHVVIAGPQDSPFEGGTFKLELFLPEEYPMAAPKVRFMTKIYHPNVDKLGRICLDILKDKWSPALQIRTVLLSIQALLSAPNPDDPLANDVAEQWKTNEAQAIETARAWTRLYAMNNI
Apaf1 inhib: inhibitors of human Apaf-1 apoptosome, primary screen, biochemical, DEVD-Rh110 fluorescence, uHTS. 330,000 tested, 0.71% active. reconstituted apoptosome caspase-3 activity. inhibition, % at 20 µM. Apoptotic protease-activating factor 1 (Homo sapiens), O14727. AID 489030, 2010; active means inhibition of at least 40% at 20 µM;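 further: plate controls were DMSO wells for no effect and DEVD-CHO caspase inhibitor wells for full effect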
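Medium: Hepes buffer, pH 7.5 / System: biochemical Apaf-1 apoptosome reconstitution / Measured by: Rh110 fluorescence, excitation 480 nm, emission 540 nm / Times: compound with Apaf-1, dATP, procaspase-3 30 min, then 50 min reaction, room temperature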
MPTP counter: fluorescence retest of MPTP screen hits in isolated mitochondria, single concentration; 5,000 tested, 78% active; inhibition, % at 10 µM; shares compounds with MPTP block; membrane potential, Rhodamine 123 fluorescence; in the data active means inhibition above about 22%;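 further: 0% = DMSO vehicle and 100% = positive control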
MPTP abs DR: mitochondrial permeability transition pore inhibitors, dose response, biochemical, absorbance, uHTS hits. shares compounds with MPTP block. IC50, µM. 780 tested, 58% active. isolated mitochondria swelling; in the data active means IC50 below about 20 µM
MPTP counter DR: fluorescent counter-screen in isolated mitochondria, dose response, counter-screen for MPTP inhibitor project, biochemical, fluorescence, uHTS hits | 780 tested, 49% active | IC50, µM | AID 651564, 2012 | isolated mitochondria counterscreen, fluorescence read-out | shares compounds with MPTP block; in the data active means IC50 below about 80 µM
Granule exo CP1: inhibitors of lytic granule exocytosis, confirmation, TALL-104 cells, flow cytometry, Cherry Pick01; shares compounds with Exocytosis inh; LAMP-1 externalization; stimulated with PMA plus thapsigargin; inhibition, % at 10 µM; 1,500 tested, 11% active; AID 651954, 2012; in the data active means inhibition above about 60%;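 further: 0% = stimulated vehicle wells and 100% = unstimulated wells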
Active calls of the source: *; i = inactive; ? = inconclusive; . = not tested or not shown. Shown are actives, neighbours in structure and some others; about 3% of the full set was active somewhere.

SMILES	hiPSC survival	Exocytosis inh	MPTP block	beta cell repl	UBC13 polyUb	Apaf1 inhib	MPTP counter	others
Cc1occc1C(=O)N(C)CC1CCCN(CCc2ccc(Cl)cc2)C1 (stereo not drawn)	3.9	5.1	1.5	.	.	.	.
Cc1ccc(Cl)cc1-c1cc(C(=O)NCc2ccc(C(F)(F)F)cc2)[nH]n1	-2.6	96.2*	51.8*	.	.	.	96.4*	Granule exo CP1=102.6*
COc1ccccc1CNc1nc(NCCOc2ccccc2)c2sccc2n1	-2.1	56.4*	59.6*	.	.	.	90.7*	Granule exo CP1=45.4
CCC(CC)C(=O)Nc1ccc(Sc2ccc([N+](=O)[O-])cc2)cc1	-2.9	55.6*	95.4*	-5.8	4.3	-6.5	77.1*	Granule exo CP1=-0.5
OC1(c2cccc(C(F)(F)F)c2)CCN(c2ncnc3c2[nH]c2ccc(F)cc23)CC1	-1.4	96.1*	50.4*	.	.	.	87.4*	Granule exo CP1=67.6*
Cn1c(=O)cc(Nc2ccccc2)[nH]c1=O	-1.0	-4.8	-0.3	-0.2	0.2	3.3	.
O=C1c2ccccc2C(=O)c2c1cccc2N1CCCC1	0.7	5.4	8.1	.	.	.	.
COc1ccc(OC)c(-c2nn(-c3ccccc3)cc2C(=O)NCC(c2ccco2)N2CCCC2)c1 (stereo not drawn)	-0.7	2.3	0.3	5.7	13.1	-117.3	.
S=C(NCc1ccccc1)Nc1ccc(Oc2ccccc2)cc1	-0.8	17.8	85.5*	-5.0	-0.7	25.5	87.0*
O=C1NCCN1CCNc1nc(NCC2CC2)nc2cc(-c3ccccc3)sc12	-2.4	-11.3	-1.1	.	.	.	.
CCOC(=O)Cc1nnc2c(Nc3ccccc3F)nc3nonc3n12	1.8	-3.1	92.2*	-5.8	0.8	-2.9	124.9*
COc1cccc(NC2=C(NCCO)C(=O)c3ccccc3C2=O)c1	0.0	-1.9	2.1	-0.9	-93.1	16.0	.
O=C(Nc1cccc(C(F)(F)F)c1)c1cc[n+]([O-])cc1	-0.5	0.2	0.6	-0.7	-3.2	10.8	.
COc1ccc(CN2C(=O)CCC2(C)c2nnnn2Cc2ccccc2)cc1 (stereo not drawn)	-0.1	-4.2	-0.3	.	.	.	.
COc1ccc2[nH]c3c(N4CCc5ccccc5C4)ncnc3c2c1	-0.2	99.4*	81.1*	-3.8	33.4	9.6	69.6*	Granule exo CP1=101.7*
CCOC(=O)c1c(CN2CCN(CCO)CC2)n(C)c2cc(Br)c(OC)cc12	-2.4	20.4	68.2*	-3.7	17.0	-4.1	-10.1	MPTP abs DR=i;MPTP counter DR=>80
COC1(NC(=O)c2ccccc2)C(C)=CC(=O)C=C1C	-1.6	3.3	-0.2	2.2	-3.2	1.2	.
CC(=O)Nc1ccc(S(=O)(=O)N[C@@H](C)C(=O)OCC(=O)Nc2ccc3c(c2)OCCO3)cc1	2.6	1.7	0.2	.	.	.	.
O=C(NCc1cccnc1)c1ccc(COc2ccc(Cl)cc2)cc1	4.6	-3.0	66.5*	-6.2	-10.0	17.2	62.8*
c1ccc(CNc2nc(N3CCN(Cc4ccccc4)CC3)nc3ccccc23)cc1	3.6	101.0*	52.8*	-4.2	40.0	22.1	80.6*	Granule exo CP1=24.3
COc1ccc(-c2sc3ccc(N4CCOCC4)cc3c2-c2ccc(OC)c(F)c2)cc1	5.3	-2.2	6.4	-1.8	31.7	10.6	.
COc1ccc(-c2c(C#Cc3ccsc3)c3cc(Br)ccc3n2C)cc1	1.0	-1.0	-0.6	-2.0	11.1	-7.0	.
CNC(=O)CSc1nnc(NC(=O)C2CC(=O)N(c3ccccc3OC)C2)s1 (stereo not drawn)	1.8	1.7	-1.2	-3.9	-3.2	-2.0	.
c1ccc(CC2CCN(c3ncnc4sccc34)CC2)cc1	-0.7	63.1*	100.1*	.	.	.	97.5*	Granule exo CP1=-10.8
COc1cccc2sc(N(CCCN(C)C)C(=O)c3ccc(S(=O)(=O)N4CCCc5ccccc54)cc3)nc12	-0.3	25.5	0.9	-6.2	28.3	19.2	.
SMILES	hiPSC survival	Exocytosis inh	MPTP block	beta cell repl	UBC13 polyUb	Apaf1 inhib	MPTP counter	others
Cc1ccc(S(=O)(=O)O/N=C2\CCCc3ccccc32)cc1	0.7	0.6	0.0	-2.0	-3.8	-4.5	.
COc1ccc(CCNCc2ccc(OCc3ccccc3)cc2)cc1	0.3	85.2*	98.5*	-6.5	6.1	14.5	-1.6	MPTP abs DR=4.4*;MPTP counter DR=27.5*;Granule exo CP1=57.3
COc1ccc(C)cc1-n1nnnc1SCc1cc(=O)n2cc(C)ccc2n1	3.0	0.1	52.0*	-1.6	-6.5	7.0	2.5	MPTP abs DR=i;MPTP counter DR=21*
Cc1ccc(S(=O)(=O)N2CCC3(CC2)OCCN3S(=O)(=O)c2cccs2)cc1	3.5	5.9	-1.4	-0.4	3.5	15.2	.
CN(C)S(=O)(=O)N1CCC(Oc2ccc(C(=O)N3CCCCCC3)cc2)CC1	2.5	-3.4	4.0	.	.	.	.
Fc1ccc(/C=C\c2nccc3c2[nH]c2ccccc23)cc1	-0.5	83.4*	87.2*	-6.5	-2.8	6.1	80.5*	Granule exo CP1=92.8*
O=C1c2ccccc2C2=Nc3ccccc3SC(c3cccc(F)c3)C12 (stereo not drawn)	-0.3	0.3	81.1*	0.0	-50.6	4.0	66.2*
COc1ccccc1Nc1nc(NCc2ccco2)c2ccccc2n1	0.4	98.9*	70.6*	-4.0	36.9	4.7	83.8*	Granule exo CP1=22.9
O=C(Nc1ccccc1Cl)c1cc(C2CCCN(S(=O)(=O)c3cccs3)C2)on1 (stereo not drawn)	3.4	-4.2	0.5	.	.	.	.
O=C(Nc1csc([N+](=O)[O-])c1)Nc1c(Cl)cccc1Cl	0.1	8.8	67.2*	-0.9	-1.1	-1.1	87.5*
Cc1ccc(NC(=O)C2CCN(C(=O)c3ccccc3C)CC2)nc1	0.3	5.0	-0.9	10.6	-1.6	-0.6	.
Cc1ccc2nc(C)c(CN3CCN(c4ccc([N+](=O)[O-])cc4Cl)CC3)n2c1	-0.2	72.4*	87.9*	0.0	-7.9	23.2	101.8*	Granule exo CP1=-11.9
OC[C@@H]1CN(Cc2ccc(Cl)cc2)C[C@H](n2cnc3c(NC4CCC4)ncnc32)O1	1.8	-7.2	0.5	.	.	.	.
O=C(NCCCN1CCCC1=O)Nc1ccc(F)c(Cl)c1	-0.1	-1.6	84.2*	-0.9	22.0	-10.8	92.1*
